High-throughput results deposited in PubChem by several laboratories.
RORa activator: activates the human nuclear receptor RORA | CHO-K1 Gal4-RORA LBD luciferase reporter, luminescence; percent increase over mock-subtracted basal signal | activation, % at 10 µM | 1.5% of 65,000 active | AID 560;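 active = activation above the mean of all tested compounds plus 3 SD, cut at about 49% in these data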;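 also: 0% = DMSO-treated RORA cells and 100% = added signal equal to DMSO minus mock-transfected cells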
HePTP inhibitor: blocks human HePTP tyrosine phosphatase; inhibition, % at 20 µM; recombinant HePTP phosphatase activity, OD absorbance; 0.64% of 110,000 active; P35236; in the data active = inhibition above about 50%; inconclusive = no clear call, values can overlap the other calls;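 also: plate controls were vehicle for no effect and reference inhibitor for full effect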
SF1 activator: activates the human nuclear receptor SF-1; activation, % at 10 µM; Q13285; CHO-K1 Gal4-SF-1 LBD luciferase reporter; % increase over DMSO SF-1-specific signal; AID 522; 1.9% of 65,000 active;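 active = activation above the mean activation of all tested compounds plus 3 SD, cut at about 50% in these data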
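Test system: transient Gal4-SF-1 LBD reporter, CHO-K1; Amount: 4,000 CHO-K1 cells per well; Doses: 10 µM only; Timing: compound exposure 20 h at 37 °C; Signal: luciferase light emission; Read-out basis: percent activation relative to DMSO median and mock-transfected background; Control set: DMSO negative control and −SF1 background wells; Replicates: one test per compound.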
D1 allo mod: allosteric modulators of human D1 dopamine receptor; P21728; B-score at 10 µM; HEK293 D1, CRE-luciferase, dopamine EC30 potentiation; actives deviate in either direction; AID 641; 5.9% of 58,000 active;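 active = luminescence count or its row- and column-corrected plate score outside the 99.7% band of the plate's sample wells, on either side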
M1 agonist: agonists of M1 muscarinic receptor; 3% of 64,000 active; B-score at 10 µM; AID 626; CHO-M1 cells, Fluo-4 calcium fluorescence, agonist mode; hits give high values;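 active = fluorescence rise, raw or as B-score row- and column-corrected plate score, outside the 99.7% band of its plate's samples, either direction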
M1 antagonist: antagonists of rat M1 muscarinic receptor. CHO-M1 cells, Fluo-4 calcium, ACh EC80 antagonist mode; hits give low values. B-score at 10 µM. 3.4% of 64,000 active. AID 628;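 active = calcium fluorescence response, raw or row-and-column corrected B-score, differing from the plate sample mean either way at a set confidence level, mostly lower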
Target sequence (P08482 whole entry, looked up): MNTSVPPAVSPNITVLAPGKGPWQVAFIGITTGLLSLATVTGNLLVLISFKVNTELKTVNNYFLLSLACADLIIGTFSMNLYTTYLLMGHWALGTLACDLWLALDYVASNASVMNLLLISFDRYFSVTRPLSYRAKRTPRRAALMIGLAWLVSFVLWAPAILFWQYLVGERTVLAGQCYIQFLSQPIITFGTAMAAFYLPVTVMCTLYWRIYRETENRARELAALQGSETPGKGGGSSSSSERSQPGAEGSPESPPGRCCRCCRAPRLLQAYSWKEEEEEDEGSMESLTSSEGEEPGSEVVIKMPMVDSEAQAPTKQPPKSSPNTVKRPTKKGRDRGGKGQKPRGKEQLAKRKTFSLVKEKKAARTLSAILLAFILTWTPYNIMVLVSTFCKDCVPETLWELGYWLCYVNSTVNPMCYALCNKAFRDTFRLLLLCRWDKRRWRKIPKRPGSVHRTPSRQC
M1 ag confirm: confirmation of rat M1 muscarinic receptor agonists | shares compounds with M1 agonist | CHO-M1 cells, Fluo-4 calcium fluorescence, agonist mode; actives lie on both sides | fluorescence change (max-min) at 10 µM | 19% of 1,700 active;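 active = fluorescence change differs from the solvent-only DMSO control mean at a set confidence level in both duplicate runs; inconclusive = differs from solvent-only control mean in just one of two runs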;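 also: an EC20 dose of acetylcholine follows compound addition during the same imaging run; raw fluorescence intensity difference in instrument units with no normalization to controls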
M4 agonist ctr: counter-screen for M1 agonists: activity at rat M4 receptor. 9% of 1,700 active. fluorescence change (max-min) at 10 µM. shares compounds with M1 agonist. AID 1741. CHO M4/Gqi5 cells, Fluo-4 calcium fluorescence, agonist mode; actives lie on both sides;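 active = fluorescence change differing from the plate's solvent-only control wells at 99.7% confidence in both duplicates, whether higher or lower; inconclusive = differs from solvent controls in only one of two duplicates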
* marks the source's active call; other numbers are inactive results; ? = inconclusive; . = not tested or not shown. An excerpt weighted towards active compounds, which were near 8.2% of everything screened.

SMILES	RORa activator	HePTP inhibitor	SF1 activator	D1 allo mod	M1 agonist	M1 antagonist	M1 ag confirm	M4 agonist ctr
CCOC(=O)c1oc2ccc(S(=O)(=O)Nc3ccc4c(c3)n(C)c(=O)n4C)cc2c1C	-30	4	-57	2.4	5.3*	-1.6	?	-76
Cc1n[nH]c(C)c1S(=O)(=O)N(CC(=O)NC1CCCC1)c1ccc(C(C)C)cc1	2	5	-8	-0.024	3.9*	-0.22	-19	-48
COc1ccc(-c2ccc(C3NC(=O)c4c(sc5c4CCN(C)C5)N3)o2)cc1Cl (stereo not given)	.	5	.	.	.	.	.	.
COc1cccc(C2C3CN(C)CC=C3C(C#N)=C(N)C2(C#N)C#N)c1OC (stereo not given)	-12	0	-2	-4.4	87*	0.42	651*	605*
CC(C)n1nc(C(=O)OCC(=O)N(C)C2CCS(=O)(=O)C2)c2ccccc2c1=O (stereo not given)	-26	9	7	0.23	10*	1	-11	-39
O=C(Nc1ccccc1)c1ccc(-c2ccccc2)cc1	.	1	.	.	.	.	.	.
C1=C(CCNc2ncnc3nc[nH]c23)CCCC1	25	10	18	-5	2.7*	-0.6	?	-25
CCOn1c(=O)c(-c2cc3ccccc3o2)[n+]([O-])c2ccccc21	60*	2	97*	2.4	23*	-0.14	23	-13
C=CCSc1nnc(-c2ccncc2)n1-c1ccc(OCC)cc1	-6	6	-5	0.029	1.7*	0.62	-12	-25
Cc1ccc(N2C(=O)CSC2c2ccc(F)cc2)cc1 (stereo not given)	.	-1	.	.	.	.	.	.
CCOC(=O)N1CCN(Cc2nc(-c3ccc(C)cc3)no2)CC1	1	7	1	-0.021	2.5*	0.99	-4.9	-11
COc1ccc(C2=NOC(C(=O)NCC(C)C)C2)cc1 (stereo not given)	14	-4	47	-0.53	-0.5	0.0043	.	.
COc1ccc(OC)c(C2=Nn3c(nnc3-c3ccco3)SC2)c1	3	6	14	.	0.049	0.22	.	.
COC(=O)c1nc(-c2ccccc2)oc1N(C)C	8	11	-9	2.6	-1.6	1.5	.	.
CCSc1nnc(NC(=O)c2ccccc2)s1	66*	6	49	-0.79	0.046	0.16	.	.
CCCCOc1ccc(-c2nnc(-c3ccncc3)o2)cc1	59*	11	39	-0.042	2.7*	-0.49	-18	?
CCc1ccc(S(=O)(=O)NCc2cn3ccsc3n2)s1	3	.	-10	0.86	3.3*	0.55	-0.7	-45
c1ccc(N(c2ccccc2)c2nc(N3CCCC3)nc(-n3ccnc3)n2)cc1	-19	5	-7	-0.23	-0.29	0.57	.	.
CCCn1nc(-c2ccccc2)c2nc3ccccc3nc21	-16	4	-15	2	475*	0.5	492*	1201*
Cc1ccc(Cl)cc1N1CCN(C(=O)Cn2ccc3ccccc3c2=O)CC1	-3	8	-11	0.038	8.7*	-0.047	3.7	-26
Cc1n[nH]c(C)c1N1C(=O)c2cccc3c(N4CCCCCC4)ccc(c23)C1=O	-10	-11	-9	1.4	451*	-14*	2972*	2513*
Cc1ccc(-c2cc(OC(=O)c3ccccc3)cc3sc(=O)oc23)cc1	.	9	.	.	.	.	.	.
O=C(c1oc2ccccc2c1CSCc1ccccc1)N1CCN(c2ncccn2)CC1	-22	0	-22	-0.19	7*	-0.74	-7.6	?
CC(=O)NC(CCS(C)(=O)=O)C(=O)Nc1ccc(Cl)c(Cl)c1 (stereo not given)	3	-6	6	0.1	2.9*	-1.6	-8.3	-47
Cc1ccc(C)c(OCC(O)CN2C(C)CCCC2C)c1 (stereo not given)	1	6	-1	-1.7	2.5*	-1.5*	-29*	-55
SMILES	RORa activator	HePTP inhibitor	SF1 activator	D1 allo mod	M1 agonist	M1 antagonist	M1 ag confirm	M4 agonist ctr
CCOC(=O)N1CCC(NC(=O)c2cc3c(-c4ccccc4F)nn(C)c3s2)CC1	-1	4	4	0.11	0.18	0.59	.	.
O=C(COc1ccccc1)Nc1nc(-c2ccc3c(c2)Cc2ccccc2-3)cs1	.	6	.	.	.	.	.	.
CC(C)CCNC(=O)C(=O)Nc1cccc(Cl)c1	.	7	.	.	.	.	.	.
CCc1c(-c2ccccc2)nc2nc(C)c(C)nn12	-16	-8	1	-0.0036	46*	0.24	237*	219*
CCCc1nc2oc3c(NCCN4CCOCC4)ncnc3c2c2c1CCCC2	-14	8	-3	.	0.26	1.4	.	.
Cc1c(C(=O)O)oc2ccc(S(=O)(=O)N3CC(C)CC(C)C3)cc12 (stereo not given)	-30	6	8	-1	11*	-11*	-10	?
CCC(C(=O)O)n1nnc(-c2ccc(-c3ccc(OC)cc3)cc2)n1 (stereo not given)	23	0	-1	.	1.1	-0.58	.	.
COc1cc(CN2CCN(C(=O)c3ccc([N+](=O)[O-])cc3)CC2)cc(OC)c1OC	.	5	.	.	.	.	.	.
COC(=O)COc1cc(C)cc2oc(=O)c(CC(=O)OC)c(C)c12	-9	7	-11	-0.26	3.1*	0.042	?	-33
CCn1cc(C(=O)O)c(=O)c2cc(OC)ccc21	0	8	-7	1.2	-0.9	0.31	.	.
COc1ccc2c(Cl)c(C(=O)Nc3ccc(Cl)cc3)sc2c1	.	0	.	.	.	.	.	.
C=CCOc1cccc(C2C(C(=O)c3ccc(C)o3)=C(O)C(=O)N2c2nccs2)c1 (stereo not given)	27	13	3	-0.32	58*	0.33	834*	84*
CCc1ccccc1NC(=O)CN(c1ccc(OC)cc1)S(C)(=O)=O	.	-2	.	.	.	.	.	.
COc1ccc(-n2nnc3c(SCc4ccccc4)ncnc32)cc1	10	6	11	-0.5	2.8*	-0.36	-0.65	-22
COCCCn1c(=N)c(C(=O)NCC2CCCO2)cc2c(=O)n3ccccc3nc21 (stereo not given)	-7	-6	-3	-0.43	0.83	-0.66	.	.
Cc1ccsc1C1C=C(c2cccc(Br)c2)Nc2ncnn21 (stereo not given)	-4	2	2	0.63	34*	-0.92	836*	793*
CCN1CCCC1CN=Cc1c(O)n(-c2ccccc2)c(=O)c2ccccc12 (stereo not given)	-15	-1	-4	-0.57	5.7*	0.19	5.3	-72
CCOC(=O)C1=C(O)/C(=C/c2ccc(Cl)c(Cl)c2)SC1=Nc1ccc([N+](=O)[O-])cc1	.	10	.	.	.	.	.	.
